Data set [1] relates to MOLM-13 cells. As to the kind of experiment: CellTiter-Glo cell viability, MOLM-13 cells. Format: cell-based. To be noted: 20 μM, compared with HEL, Jurkat, HL-60. The gist of the method: (§1)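 Leukemia cell lines were grown in RPMI plus 10% FBS and seeded at 1000–1500 cells per well. Cultures received 20 μM test compound or an equal amount of DMSO. CellTiter-Glo reagent was added at 0, 24, 48 and 72 h after treatment, and luminescence was read. Viability is expressed as viable cells in the treated group as a percentage of the DMSO control.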
A general note: In ATP-based viability assays light output follows the ATP content of the culture.

For data set [2], the system named is CHRF-288-11 cells. Put plainly: CellTiter-Glo cell viability, CHRF-288-11 cells. Format: cell-based. To be noted: 20 μM, compared with HEL, Jurkat, HL-60. The gist of the method:
as §1

Data set [3] has as its target T1, PRMT1 (Rattus norvegicus, UniProt Q63009). As to the kind of experiment: competitive fluorescence anisotropy binding assay. As to conditions: 524 nm, 0.2 μM H4-FL, 2.0 μM PRMT1, increasing compound concentration. The gist of the method:
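Recombinant His6-PRMT1 was expressed in E. coli BL21(DE3) and Ni-NTA purified. 0.2 μM fluorescein-H4(1–20) and 2 μM PRMT1 were mixed, then test compound was titrated in until anisotropy levelled off. Excitation was 498 nm and emission 524 nm. Anisotropy from several scans was plotted against inhibitor concentration.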

Data set [4] concerns CMY cells. As to the kind of experiment: CellTiter-Glo cell viability, CMY cells. To be noted: 20 μM, compared with HEL, Jurkat, HL-60. Format: cell-based. The gist of the method: as §1
Data set [5] has as its target T1, PRMT1. As to the kind of experiment: steady-state kinetic analysis of PRMT1 inhibition. Format: biochemical. To be noted: for Ki: Kis.
For data set [6], the system named is leukemia cell lines. Put plainly: CellTiter-Glo cell viability, panel of leukemia cell lines. To be noted: 10 different leukemia cell lines, 20 μM, 3 consecutive days. Format: cell-based.
Data set [7] concerns the target T1, PRMT1. As to the kind of experiment: radiometric P81 filter binding assay, PRMT1. Format: biochemical. As to conditions: for inhibition at 20 µM: read-out: inhibition of PRMT1.
Data set [8] deals with intracellular PRMT1 activity (GFP-ALY methylation) in 293T cells. As to the kind of experiment: GFP-ALY methylation in 293T cells. Format: cell-based, human. In outline: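 A stable 293T line expressing GFP-ALY, kept in DMEM plus 10% FBS, was exposed to 20 μM test compound for 15 h. Cells were lysed on ice for 30 min in H buffer (150 mM NaCl, 20 mM Tris pH 7.8, 1% NP-40, phosphatase/protease inhibitors, 1 mM DTT) and cleared at 12000g for 20 min. GFP-ALY was pulled down on GFP antibody beads and analysed by SDS–PAGE and ASYM24 Western blot with chemiluminescence detection.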

The subject of data set [9] is HEL cells. Put plainly: CellTiter-Glo cell viability, HEL cells. As to conditions: HEL cells (JAK2V617F), 20 μM, 3 days. Format: cell-based. In outline: as §1
In data set [10] the target is PRMT5 (Homo sapiens, UniProt O14744). Put plainly: radiometric P81 filter binding assay, PRMT5. Format: biochemical. As to conditions: initial screening at 20 μM compound. The gist of the method:
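HA-PRMT5 was co-expressed with WDR77 in HEK293T cells and purified on HA-peptide agarose by peptide elution. Reactions at 30 °C used 50 mM HEPES pH 8.0, 50 mM NaCl, 1 mM EDTA, 0.5 mM DTT, with 0.5 μM [3H]SAM and 1 μM H4(1–20) peptide. Test compound at 20 μM was preincubated with enzyme and [3H]SAM for 5 min at room temperature, then peptide was added to start the reaction. Mixtures were spotted on P81 paper, washed with 50 mM NaHCO3 pH 9.0, and counted by scintillation. Controls lacked inhibitor, or both peptide and inhibitor.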

Where [11] appears, read: varied H4-20, [3H]AdoMet fixed at 3 μM.

T1 sequence (Q63009 whole entry): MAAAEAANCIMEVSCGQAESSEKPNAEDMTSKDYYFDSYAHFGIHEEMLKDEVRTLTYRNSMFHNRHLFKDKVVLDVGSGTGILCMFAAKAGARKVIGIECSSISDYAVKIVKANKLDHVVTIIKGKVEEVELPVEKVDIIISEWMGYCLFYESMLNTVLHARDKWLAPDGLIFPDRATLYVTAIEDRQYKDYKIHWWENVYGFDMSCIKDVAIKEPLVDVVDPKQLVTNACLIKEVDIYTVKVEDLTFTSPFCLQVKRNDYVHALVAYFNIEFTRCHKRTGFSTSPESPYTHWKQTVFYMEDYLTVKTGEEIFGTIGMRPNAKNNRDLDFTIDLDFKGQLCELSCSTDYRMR
PRMT5, sequence (O14744 whole entry, species assumed): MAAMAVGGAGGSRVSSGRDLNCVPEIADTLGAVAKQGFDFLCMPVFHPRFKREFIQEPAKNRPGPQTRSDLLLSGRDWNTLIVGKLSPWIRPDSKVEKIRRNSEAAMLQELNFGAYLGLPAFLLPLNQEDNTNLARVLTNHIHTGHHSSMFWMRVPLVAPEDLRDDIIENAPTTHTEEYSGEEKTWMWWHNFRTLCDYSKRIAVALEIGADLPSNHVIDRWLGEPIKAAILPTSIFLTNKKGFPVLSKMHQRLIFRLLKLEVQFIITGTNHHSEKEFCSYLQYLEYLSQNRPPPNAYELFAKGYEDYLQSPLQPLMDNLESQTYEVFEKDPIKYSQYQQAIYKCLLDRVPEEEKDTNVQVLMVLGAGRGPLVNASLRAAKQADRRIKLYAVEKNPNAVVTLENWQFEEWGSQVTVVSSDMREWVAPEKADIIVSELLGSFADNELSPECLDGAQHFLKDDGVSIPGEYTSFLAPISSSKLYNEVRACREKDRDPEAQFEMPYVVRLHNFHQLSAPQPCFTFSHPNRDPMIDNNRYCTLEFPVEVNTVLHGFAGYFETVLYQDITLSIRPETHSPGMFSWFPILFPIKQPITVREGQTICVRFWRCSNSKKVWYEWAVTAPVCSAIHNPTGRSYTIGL
PRMT5, sequence (Q9BQA1 whole entry partner, species assumed): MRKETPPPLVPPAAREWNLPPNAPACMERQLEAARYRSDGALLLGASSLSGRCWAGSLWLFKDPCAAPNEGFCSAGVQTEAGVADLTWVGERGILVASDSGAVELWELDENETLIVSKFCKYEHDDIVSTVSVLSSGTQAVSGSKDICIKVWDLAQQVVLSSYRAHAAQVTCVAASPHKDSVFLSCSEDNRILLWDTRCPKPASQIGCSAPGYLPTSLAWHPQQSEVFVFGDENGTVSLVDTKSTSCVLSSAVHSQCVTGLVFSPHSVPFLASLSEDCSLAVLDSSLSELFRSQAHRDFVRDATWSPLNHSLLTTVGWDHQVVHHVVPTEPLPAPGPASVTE

The term Ki denotes the equilibrium dissociation constant of an inhibitor or competing ligand from its target. Read a high Ki as lower affinity. The term inhibition denotes the share of the control response that was lost under treatment. In the case of `N=C(N)c1ccc(-c2ccc(-c3ccc(C(=N)N)cc3)o2)cc1` [Compound 1, 2,5-bis(4-amidinophenyl)furan], the “sensitivity of cell growth versus other cell lines” value in data set [1], in data set [2] and in data set [4] was “more sensitive” throughout. For the same molecule, the “fluorescence anisotropy plateau of H4-FL and PRMT1 mixture” value in data set [3] is “about 0.055”. Also, the Ki in data set [5] (setting [11]) worked out at 2.6 µM; in data set [5] (varied [3H]SAM, H4-20 fixed at 15 μM), 16 µM. Also, the “Kis smaller than Kii” value in data set [5] (varied H4-20) was “about 14 fold”. This molecule also showed a Kii in data set [5] (setting [11]) of 38 µM. Moreover, the cell growth result was “inhibited cell growth for most of the leukemia cell lines” in data set [6] and “except HEL cells” in [9]. In data set [7], the inhibition at 20 µM was more than 75%. Besides, in [8] (293T cells, 20 μM, 15 h, ASYM24 antibody), the “level of methylated GFP-ALY protein” value is listed as “significantly reduced”. Besides, the cell membrane permeability result in [8] (inferred from inhibition of cellular PRMT1 activity in 293T cells) was “permeable to cell membrane”.
As to `N=C(N)c1ccc(-c2ccc(-c3ccc(OCCCCCCCCOc4ccc(-c5ccc(-c6ccc(C(=N)N)cc6)o5)cc4)cc3)o2)cc1` [Compound 2], in data set [7], the inhibition at 20 µM is more than 85%.
As for `N=C(N)c1ccc(-c2ccc(-c3ccc(C(=N)N)c(F)c3)o2)cc1F` [Compound 21], the “inhibition of PRMT5” value in [10] was “very weak activity”. Moreover, in data set [7] (initial screening at 20 μM compound), the “inhibition of PRMT1” value is reported as “very weak activity”.
